{
  "source": "paper PMC6803818",
  "about": "(Future Medicinal Chemistry, 2019)",
  "key": {"p53-Y220C DBD": {"biological_target": "p53-Y220C DBD (Homo sapiens, UniProt P04637, M133L/N239Y/N268D/V203A/Y220C)", "assay": "Isothermal titration calorimetry", "format": "binding"}, "p53 Y220C DBD (94-312)": {"biological_target": "p53 Y220C DBD (94-312) (Homo sapiens, UniProt P04637, M133L/N239Y/N268D/V203A/Y220C)", "assay": "Light scattering assay, aggregation kinetics at 37°C", "format": "biochemical", "conditions": "for slowing of initial rate of Y220C aggregation relative to PK9318: 15 μM compound"}, "[1]": {"tested_on": "HUH-7 cells (homozygous p53-Y220C)", "assay": "Cell viability, 72 h incubation", "format": "cell-based, human", "conditions": "for p53-Y220C-dependent cell viability reduction: HUH-7 versus HUH-7 p53 KO", "in_short": "(§1)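 HUH-7 (Y220C) cells and an isogenic CRISPR/Cas9 p53 knockout clone (HUH7-F1: codon-124 frameshift on one allele, deletion of residues 125–223 on the other) were exposed to 0.6–15 μM test compound for 72 h. Viability was read in quadruplicate and normalized to blank (=1) and no-cell (=0) controls. Data are mean ± SEM of triplicates, with a paired t-test comparing parental and knockout lines.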"}, "[2]": {"assay": "Cell viability, 72 h incubation, isogenic knockout", "format": "cell-based, human", "conditions": "human", "in_short": "as §1"}, "[3]": {"tested_on": "NUGC-3 (Y220C) and NUGC-4 (wild-type p53)", "assay": "Cell viability of gastric cancer cell lines, 72 h", "format": "cell-based, human", "conditions": "NUGC-3 (Y220C) versus NUGC-4 (wild-type p53)"}, "stabilized p53-Y220C DBD": {"biological_target": "stabilized p53-Y220C DBD (Homo sapiens, UniProt P04637, M133L/N239Y/N268D/V203A/Y220C)", "assay": "Differential scanning fluorimetry", "format": "binding", "conditions": "compound concentration 250 μM, 8-μM protein", "in_short": "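Thermal shift by DSF used 8 μM stabilized human p53 DBD (residues 94–312, M133L/V203A/N239Y/N268D plus Y220C) with 10× SYPRO Orange. Buffer was 25 mM KPi pH 7.2, 150 mM NaCl, 1 mM TCEP, with 5% (v/v) DMSO final. Test compound was at 250 μM. ΔTm = Tm(mutant + ligand) − Tm(mutant), averaged over replicate runs.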"}, "[4]": {"tested_on": "HUH-7 p53 KO cells (HUH7-F1)", "assay": "Cell viability, 72 h incubation, isogenic knockout", "format": "cell-based, human", "conditions": "0.6 to 15 μM, 72 h, HUH-7 p53 KO", "in_short": "as §1"}, "[5]": {"tested_on": "cancer cell lines with homozygous Y220C mutation", "conditions": "cited from earlier work"}, "p53 wild type": {"biological_target": "p53 wild type (Homo sapiens, UniProt P04637)", "assay": "DSF with wild type p53 DBD", "format": "binding", "conditions": "same conditions as in Table 1 (250 μM)", "in_short": "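Thermal shift of the p53 DNA-binding domain (8 μM) with 10× SYPRO Orange in 25 mM KPi (pH 7.2), 150 mM NaCl, 1 mM TCEP, at 5% (v/v) final DMSO. Test compound was present at 250 μM. ΔTm = Tm (protein + ligand) − Tm (protein alone).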"}, "[6]": {"conditions": "read-out: ITC KD, ¶ single measurement with ITC fit error, # mean of at least three independent measurements with SEM"}},
  "note": "“Also recorded” adds a separate entry of the source. Read-outs that look alike come from different tables or passages of the source.",
  "data": [
    {"smiles": "CCOc1ccc2c3cc(CNC)ccc3n(CC)c2c1", "note": "[PK9295]", "values": [
      {"measurement": "Kd", "setting": "p53-Y220C DBD", "result": "62 ± 6.5", "unit": "µM"}
    ]},
    {"smiles": "CCn1c2ccc(CNC)cc2c2ccc(-c3cc(C)cs3)cc21", "note": "[PK9328]", "values": [
      {"measurement": "Kd", "setting": "p53-Y220C DBD; [6]", "result": "1.7 ± 0.2", "unit": "µM"},
      {"measurement": "slowing of initial rate of Y220C aggregation relative to PK9318", "setting": "p53 Y220C DBD (94-312)", "result": "by a factor of two"},
      {"measurement": "cell viability", "setting": "[1]; 7.5 μM, 72 h, HUH-7", "result": "complete viability loss"},
      {"measurement": "concentration inducing viability loss", "setting": "[1]; 72 h, HUH-7", "result": "≥ 3.75", "unit": "mM"},
      {"measurement": "p53-Y220C-dependent cell viability reduction", "setting": "[1]; 72 h", "result": "p53-Y220C-dependent cell viability reduction was observed"},
      {"measurement": "p53-Y220C-dependent cell viability reduction", "setting": "[1]; 72 h, listed as PK3328", "result": "Y220C-mutant-specific viability reduction"},
      {"measurement": "viability at 72 h, 7.5 µM", "setting": "[2]", "result": "> 50", "unit": "%"},
      {"measurement": "preferential viability reduction in p53-Y220C cells", "setting": "[3]", "result": "preferential viability reduction in p53-Y220C cells"}
    ]},
    {"smiles": "CCn1c2ccc(CNC)cc2c2ccc(-c3ccoc3)cc21", "note": "[PK9321]", "values": [
      {"measurement": "Kd", "setting": "p53-Y220C DBD; [6]", "result": "5.6 ± 1.1", "unit": "µM"}
    ]},
    {"smiles": "CCn1c2ccc(CNC)cc2c2ccc(-c3ccco3)cc21", "note": "[PK9320]", "values": [
      {"measurement": "DSF ΔTM (°C)", "setting": "stabilized p53-Y220C DBD; 250 µM", "result": "3.7 ± 0.0", "unit": "°C"},
      {"measurement": "Kd", "setting": "p53-Y220C DBD; [6]", "result": 4, "unit": "µM"},
      {"measurement": "preferential viability reduction in p53-Y220C cells", "setting": "[3]", "result": "preferential viability reduction in p53-Y220C cells"}
    ]},
    {"smiles": "CCn1c2ccc(CNC)cc2c2ccc(-c3cc(C)c(C)s3)cc21", "note": "[PK9329]", "values": [
      {"measurement": "effect on viability", "setting": "[1]; 0.6 to 15 μM, 72 h, HUH-7", "result": "did not have a significant effect on the viability"},
      {"measurement": "p53-Y220C-dependent cell viability reduction", "setting": "[1]; 72 h", "result": "did not show any p53-Y220C-dependent viability reduction"},
      {"measurement": "effect on viability", "setting": "[4]", "result": "did not have a significant effect on the viability"}
    ]},
    {"smiles": "CCn1c2ccc(CNC)cc2c2ccc(-c3ccc(C)s3)cc21", "note": "[PK9327]", "values": [
      {"measurement": "slowing of initial rate of Y220C aggregation relative to PK9318", "setting": "p53 Y220C DBD (94-312)", "result": "by a factor of two"}
    ]},
    {"smiles": "CCn1c2ccc(CNC)cc2c2ccc(Br)cc21", "note": "[PK9284]", "values": [
      {"measurement": "DSF ΔTM (°C)", "setting": "stabilized p53-Y220C DBD", "result": "3.0 ± 0.1", "unit": "°C"},
      {"measurement": "affinity increase compared with PK083", "setting": "p53-Y220C DBD", "result": "ca. tenfold"},
      {"measurement": "Kd", "setting": "p53-Y220C DBD; [6]", "result": "14.2 ± 2", "unit": "µM"}
    ]},
    {"smiles": "Cn1cc(-c2ccccc2)c(-n2cccc2)n1", "note": "[PK7088]", "values": [
      {"measurement": "effect in Y220C cancer cell lines", "setting": "[5]", "result": "induced a mutant-specific increase in the amount of correctly folded protein and upregulation of p53 target genes p21 and NOXA"}
    ]},
    {"smiles": "CCn1c2ccc(CNC)cc2c2ccc(-c3cccs3)cc21", "note": "[PK9318]", "values": [
      {"measurement": "DSF ΔTM (°C)", "setting": "stabilized p53-Y220C DBD; 250 µM", "result": "3.6 ± 0.2", "unit": "°C"},
      {"measurement": "lowering of initial aggregation rate versus no compound", "setting": "p53 Y220C DBD (94-312); 30 μM compound, 1:10 protein–ligand ratio", "result": "approximately sixfold lower initial aggregation rate"},
      {"measurement": "cell viability", "setting": "[1]; 15 μM, 72 h, HUH-7", "result": "complete viability loss"},
      {"measurement": "concentration inducing viability loss", "setting": "[1]; 72 h, HUH-7", "result": "≥ 3.75", "unit": "mM"},
      {"measurement": "p53-Y220C-dependent cell viability reduction", "setting": "[1]; 72 h", "result": "p53-Y220C-dependent cell viability reduction was observed; also recorded: Y220C-mutant-specific viability reduction"},
      {"measurement": "viability at 7.5 µM", "setting": "[1]; Homo sapiens, Huh-7, 72 h, read-out: cell viability", "result": 58, "unit": "%"},
      {"measurement": "viability at 72 h, 7.5 µM", "setting": "[2]", "result": 88, "unit": "%"},
      {"measurement": "viability at 72 h, 15 µM", "setting": "[2]", "result": 40, "unit": "%"},
      {"measurement": "preferential viability reduction in p53-Y220C cells", "setting": "[3]", "result": "preferential viability reduction in p53-Y220C cells"}
    ]},
    {"smiles": "CCn1c2ccc(CNC)cc2c2ccc(-c3cscn3)cc21", "note": "[PK9323]", "values": [
      {"measurement": "stabilization of the wild type in DSF", "setting": "p53 wild type", "result": "neither the starting scaffold PK083 nor the second-generation carbazole PK9323 did show any stabilization of the wild type"},
      {"measurement": "preferential viability reduction in p53-Y220C cells", "setting": "[3]", "result": "preferential viability reduction in p53-Y220C cells"}
    ]}
  ]
}
